Values after ≈ are worked out from the molar mass of the structure shown.
Test system: Mycobacterium tuberculosis
Test: Antimycobacterial activity against rifampicin and isoniazid-resistant Mycobacterium tuberculosis 43 assessed as growth inhibition
Format: functional
Outline: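 MDR strain 43, resistant to rifampicin and isoniazid, was a clinical isolate from an HIV-negative Bulgarian adult with pulmonary TB. Tested by the Canetti proportion method on Löwenstein–Jensen medium, with compound in DMSO added before coagulation. Colonies were compared with drug-free control as percent inhibition. MIC is the lowest concentration giving complete inhibition (0% growth).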

Row | Compound | MIC
1 | CC1(C)[C@@H]2CC[C@@]1([C@@H](O)CN1CCCCC1)C(=O)C2 | 18.9 µM (≈ 5.02 µg/mL)
2 | CC1CCN(C[C@@H](O)[C@]23CC[C@H](CC2=O)C3(C)C)CC1 | 0.72 µM (≈ 0.201 µg/mL)
3 | CC1(C)[C@@H]2CC[C@@]1([C@@H](O)CN1CCN(c3ccc(F)cc3)CC1)C(=O)C2 | 0.55 µM (≈ 0.198 µg/mL)
4 | CC1(C)[C@@H]2CC[C@@]1([C@H](O)CN1CCN(c3ccc(F)cc3)CC1)C(=O)C2 | 0.55 µM (≈ 0.198 µg/mL)
5 | CC1(C)[C@@H]2CC[C@@]1([C@H](O)CN1CCN(c3ccc(Cl)cc3)CC1)C(=O)C2 | 0.27 µM (≈ 0.102 µg/mL)
6 | CC1(C)[C@@H]2CC[C@@]1([C@@H](O)CN1CCOCC1)C(=O)C2 | > 18.7 µM
